ChEMBL document CHEMBL1139802, “Pyrazole inhibitors of HMG-CoA reductase: an attempt to dramatically reduce synthetic complexity through minimal analog re-design” (Bioorg Med Chem Lett, 2007)

Key:
[1] = target: T1, 3-hydroxy-3-methylglutaryl-coenzyme A reductase (Rattus norvegicus, UniProt P51639); test: Inhibition of HMG-CoA reductase in rat liver microsomes; parameters: species or system Microsome
T1 sequence (P51639 whole entry): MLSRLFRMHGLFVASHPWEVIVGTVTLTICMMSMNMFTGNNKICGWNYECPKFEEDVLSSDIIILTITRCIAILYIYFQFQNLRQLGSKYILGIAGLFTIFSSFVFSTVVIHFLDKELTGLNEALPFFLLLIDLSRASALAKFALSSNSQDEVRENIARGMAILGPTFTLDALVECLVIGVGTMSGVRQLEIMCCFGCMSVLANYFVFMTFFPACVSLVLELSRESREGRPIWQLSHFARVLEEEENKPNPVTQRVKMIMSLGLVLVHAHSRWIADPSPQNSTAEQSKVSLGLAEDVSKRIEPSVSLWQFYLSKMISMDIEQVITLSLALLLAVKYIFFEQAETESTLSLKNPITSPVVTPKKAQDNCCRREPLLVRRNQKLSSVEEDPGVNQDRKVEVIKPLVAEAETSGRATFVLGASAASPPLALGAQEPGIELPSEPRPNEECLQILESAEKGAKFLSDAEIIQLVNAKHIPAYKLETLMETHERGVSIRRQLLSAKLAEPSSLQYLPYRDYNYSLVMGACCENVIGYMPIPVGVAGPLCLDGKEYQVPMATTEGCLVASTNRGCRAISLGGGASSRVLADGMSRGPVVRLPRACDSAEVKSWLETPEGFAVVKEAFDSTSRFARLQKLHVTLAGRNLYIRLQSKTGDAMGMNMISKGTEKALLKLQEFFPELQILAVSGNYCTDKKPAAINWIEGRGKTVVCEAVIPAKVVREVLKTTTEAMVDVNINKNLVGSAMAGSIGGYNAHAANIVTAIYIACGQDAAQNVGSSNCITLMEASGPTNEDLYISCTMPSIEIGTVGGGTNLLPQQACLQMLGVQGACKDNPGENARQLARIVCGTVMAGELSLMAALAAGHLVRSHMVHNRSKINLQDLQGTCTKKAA

[2] = Inhibition of cholesterol synthesis in rat hepatocytes; assay type: functional, cell-based; settings: Hepatocyte
[3] = system: Hamster; test: Inhibition of cholesterol synthesis in hamster at 10 mg/kg, po after 3 to 5 hrs relative to control; assay type: functional, Cricetinae; parameters: scale not given: the % may be the effect or the level left
In short: (§1)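 Male Syrian Golden hamsters received a single oral 10 mg/kg dose. A bolus of sodium 14C-acetate was given at 2, 3 or 4 h post-dose, giving 2–4, 3–5 and 4–6 h windows. Label incorporated into plasma cholesterol was measured over the following 2 h. Results are reported as percent change in incorporation relative to vehicle-dosed animals.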

[4] = system: L6; test: Inhibition of cholesterol synthesis in L6 myocytes; assay type: functional, cell-based; settings: Rattus norvegicus
[5] = system: Hamster; test: Inhibition of cholesterol synthesis in hamster at 10 mg/kg, po after 4 to 6 hrs relative to control; assay type: functional, Cricetinae; parameters: scale not given: the % may be the effect or the level left; in short: as §1
[6] = system: Hamster; test: Inhibition of cholesterol synthesis in hamster at 10 mg/kg, po after 2 to 4 hrs relative to control; assay type: functional, Cricetinae; parameters: scale not given: the % may be the effect or the level left; in short: as §1

Row | SMILES | IC50 [1] [µM] | IC50 [2] [µM] | Activity [3] [%] | IC50 [4] [µM] | Activity [5] [%] | Activity [6] [%]
1 | COCc1cccc(CNC(=O)c2nn(-c3ccc(F)cc3)c(OC[C@@H](O)C[C@@H](O)CC(=O)O)c2C(C)C)c1 | 0.031 | 0.0011 | -6 | 3.6 |  | 
2 | COc1cccc(CN(C)C(=O)c2nn(-c3ccc(F)cc3)c(OC[C@@H](O)C[C@@H](O)CC(=O)O)c2C(C)C)c1 | 0.021 | 0.0016 |  | 9.46 | 53 | 
3 | CC(C)c1c(C(=O)N(C)CC2CCCCC2)nn(-c2ccc(F)cc2)c1OC[C@@H](O)C[C@@H](O)CC(=O)O | 0.0062 | 0.0013 | 23 | 2.51 |  | 
4 | CC(C)c1c(C(=O)N(C)Cc2ccccc2)nn(-c2ccc(F)cc2)c1OC[C@@H](O)C[C@@H](O)CC(=O)O | 0.0052 | 0.0011 |  | 6.72 | 26 | -49
5 | CC(C)c1c(C(=O)N2CCC[C@H](c3ccccc3)C2)nn(-c2ccc(F)cc2)c1OC[C@@H](O)C[C@@H](O)CC(=O)O | 0.0048 | 0.0015 |  | 1.11 |  | -15
6 | CC(C)c1c(C(=O)NCc2ccccc2Cl)nn(-c2ccc(F)cc2)c1OC[C@@H](O)C[C@@H](O)CC(=O)O | 0.0095 | 0.076 |  | 8.45 |  | 
7 | Cc1cccc(CN(C)C(=O)c2nn(-c3ccc(F)cc3)c(OC[C@@H](O)C[C@@H](O)CC(=O)O)c2C(C)C)c1 | 0.037 | 0.0025 |  | 18.5 |  | 
8 | COc1ccc(CNC(=O)c2nn(-c3ccc(F)cc3)c(OC[C@@H](O)C[C@@H](O)CC(=O)O)c2C(C)C)cc1 | 0.012 | 0.037 |  |  |  | 
9 | CC(C)c1c(C(=O)N(C)[C@H](C)c2ccccc2)nn(-c2ccc(F)cc2)c1OC[C@@H](O)C[C@@H](O)CC(=O)O | 0.021 | 0.011 |  |  |  | 
10 | CC(C)c1c(C(=O)N(C)Cc2cccc(Cl)c2)nn(-c2ccc(F)cc2)c1OC[C@@H](O)C[C@@H](O)CC(=O)O | 0.0083 | 0.0018 | 0 | 2.12 |  | 
11 | CC(C)c1c(C(=O)N(C)Cc2ccc(F)c(F)c2)nn(-c2ccc(F)cc2)c1OC[C@@H](O)C[C@@H](O)CC(=O)O | 0.0057 | 0.008 | -5 | 4.57 |  | 
12 | COc1cc(CN(C)C(=O)c2nn(-c3ccc(F)cc3)c(OC[C@@H](O)C[C@@H](O)CC(=O)O)c2C(C)C)cc(OC)c1 | 0.043 | 0.0071 |  |  |  | 
13 | Cc1cccc(CNC(=O)c2nn(-c3ccc(F)cc3)c(OC[C@@H](O)C[C@@H](O)CC(=O)O)c2C(C)C)c1 | 0.0049 | 0.00099 |  | 0.28 |  | 
14 | CC(C)c1c(C(=O)N2CCCCC2)nn(-c2ccc(F)cc2)c1OC[C@@H](O)C[C@@H](O)CC(=O)O | 0.047 | 0.0038 |  | 32.2 |  | 
15 | CC(C)c1c(C(=O)NCc2ccccc2)nn(-c2ccc(F)cc2)c1OC[C@@H](O)C[C@@H](O)CC(=O)O | 0.0038 | 0.014 |  | 0.88 | 41 | 
16 | CC(C)c1c(C(=O)N(C)Cc2ccccc2F)nn(-c2ccc(F)cc2)c1OC[C@@H](O)C[C@@H](O)CC(=O)O | 0.0087 | 0.0032 | -4 | 11.6 |  | 
17 | CC(C)c1c(C(=O)N2CCCC2c2ccccc2)nn(-c2ccc(F)cc2)c1OC[C@@H](O)C[C@@H](O)CC(=O)O (some centres not stated) | 0.014 | 0.008 |  | 4.34 |  | 
18 | CC(C)c1nc(N(C)S(C)(=O)=O)nc(-c2ccc(F)cc2)c1/C=C/[C@@H](O)C[C@@H](O)CC(=O)O [ROSUVASTATIN] | 0.0021 | 0.00023 |  | 0.21 | -46 | -76
19 | COc1ccccc1CNC(=O)c1nn(-c2ccc(F)cc2)c(OC[C@@H](O)C[C@@H](O)CC(=O)O)c1C(C)C | 0.022 | 0.083 |  |  |  | 
20 | COc1cccc(CNC(=O)c2nn(-c3ccc(F)cc3)c(OC[C@@H](O)C[C@@H](O)CC(=O)O)c2C(C)C)c1 | 0.016 | 0.0084 |  | 8.75 | 37 | 
21 | CC(C)c1c(C(=O)NCc2ccccn2)nn(-c2ccc(F)cc2)c1OC[C@@H](O)C[C@@H](O)CC(=O)O | 0.025 | 0.0075 |  |  |  | 
22 | CC(C)c1c(C(=O)NCc2cccc(F)c2F)nn(-c2ccc(F)cc2)c1OC[C@@H](O)C[C@@H](O)CC(=O)O | 0.002 | 0.019 |  | 0.12 |  | 
23 | CCCCNC(=O)c1nn(-c2ccc(F)cc2)c(OC[C@@H](O)C[C@@H](O)CC(=O)O)c1C(C)C | 0.076 | 0.039 |  |  |  | 

Now from value to molecule, other results behind:

Row | IC50 [1] [µM] | SMILES | IC50 [2] [µM] | Activity [3] [%] | IC50 [4] [µM] | Activity [5] [%] | Activity [6] [%]
24 | 0.0062 | CC(C)c1c(C(=O)N(C)Cc2ccccc2)nn(-c2ccc(F)cc2)c1CC[C@@H](O)C[C@@H](O)CC(=O)O | 0.00031 |  | 2.87 | -16 | -61
25 | 0.0054 | CC(C)c1c(C(=O)NCc2cccc(Cl)c2)nn(-c2ccc(F)cc2)c1OC[C@@H](O)C[C@@H](O)CC(=O)O | 0.0099 |  |  |  | 
26 | 0.014 | CC(C)c1c(C(=O)N(C)Cc2cccc(F)c2F)nn(-c2ccc(F)cc2)c1OC[C@@H](O)C[C@@H](O)CC(=O)O | 0.0028 |  | 0.86 |  | 
27 | 0.0025 | Cc1ccc(CNC(=O)c2nn(-c3ccc(F)cc3)c(CC[C@@H](O)C[C@@H](O)CC(=O)O)c2C(C)C)cc1 | 0.0011 |  | 0.8 | -15 | -74
28 | 0.017 | CC(C)c1c(C(=O)NCC2CCCCC2)nn(-c2ccc(F)cc2)c1OC[C@@H](O)C[C@@H](O)CC(=O)O | 0.056 |  |  |  | 
29 | 0.018 | CC(C)c1c(C(=O)N(C)Cc2ccc(F)cc2)nn(-c2ccc(F)cc2)c1OC[C@@H](O)C[C@@H](O)CC(=O)O | 0.0038 |  | 2.8 | 91 | 
30 | 0.016 | CCOc1cccc(CN(C)C(=O)c2nn(-c3ccc(F)cc3)c(OC[C@@H](O)C[C@@H](O)CC(=O)O)c2C(C)C)c1 | 0.0028 |  | 3.55 |  | 
31 | 0.014 | CC(C)c1c(C(=O)N(C)Cc2cccc(F)c2)nn(-c2ccc(F)cc2)c1OC[C@@H](O)C[C@@H](O)CC(=O)O | 0.0019 |  | 2.47 | -1 | -41
32 | 0.017 | Cc1ccccc1CNC(=O)c1nn(-c2ccc(F)cc2)c(OC[C@@H](O)C[C@@H](O)CC(=O)O)c1C(C)C | 0.00088 |  | 2.85 | 39 | 
33 | 0.015 | Cc1ccc(CNC(=O)c2nn(-c3ccc(F)cc3)c(OC[C@@H](O)C[C@@H](O)CC(=O)O)c2C(C)C)cc1 | 0.0018 |  | 2.11 | 9 | -30
34 | 0.031 | CC(C)c1c(C(=O)N(C)Cc2cccc(C(F)(F)F)c2)nn(-c2ccc(F)cc2)c1OC[C@@H](O)C[C@@H](O)CC(=O)O | 0.012 |  |  |  | 
35 | 0.037 | Cc1ccc(CN(C)C(=O)c2nn(-c3ccc(F)cc3)c(OC[C@@H](O)C[C@@H](O)CC(=O)O)c2C(C)C)cc1 | 0.0012 |  | 1.25 |  | 
36 | 0.015 | CC(C)c1c(C(=O)NCCc2ccccc2)nn(-c2ccc(F)cc2)c1OC[C@@H](O)C[C@@H](O)CC(=O)O | 0.014 |  | 0.76 |  | 
37 | 0.0041 | CC(C)c1c(C(=O)N(C)Cc2cccc(F)c2)nn(-c2ccc(F)cc2)c1CC[C@@H](O)C[C@@H](O)CC(=O)O | 0.00016 |  | 1.9 | -12 | -66
38 | 0.0021 | CC(C)c1c(C(=O)N2CCC[C@H](c3ccccc3)C2)nn(-c2ccc(F)cc2)c1CC[C@@H](O)C[C@@H](O)CC(=O)O | 0.00028 | -57 | 0.31 |  | -78
39 | 0.0067 | CC(C)c1c(C(=O)NCc2ccc(Cl)cc2)nn(-c2ccc(F)cc2)c1OC[C@@H](O)C[C@@H](O)CC(=O)O | 0.044 |  |  |  | 
40 | 0.014 | CCN(Cc1ccccc1)C(=O)c1nn(-c2ccc(F)cc2)c(OC[C@@H](O)C[C@@H](O)CC(=O)O)c1C(C)C | 0.0047 |  | 2.66 |  | 
